Measurements gathered from unrelated publications.
Protocols differ between the studies behind these lines. In brackets after ≈: the same amount, converted by molar mass.

CCC(CC)COC(=O)[C@H](C)N[P@](=O)(OC[C@H]1O[C@@](C#N)(c2ccc3c(N)ncnn23)[C@H](O)[C@@H]1O)Oc1ccccc1
IC50 (Betacoronavirus 1; viral replication; MRC5, OC43): 1.49 µM

CCCc1cc(=O)c2c(o1)C[C@@H](O)C[C@H]2O
inhibition (Influenza A virus; viral replication, inhibitor; H1N1 WSN; 10 µM): 18.8%

Nc1nc2nc[nH]c2c(=S)[nH]1
IC50 (Betacoronavirus 1; viral replication; MRC5, OC43): 16.6 µM

CC[C@H](C)[C@H]1C(=O)N2CCC[C@H]2C(=O)O[C@H](C(C)(C)C)C[C@@H](C)C[C@H](O)[C@H](C)C2=N[C@@H](CCC(=O)N[C@@H](Cc3ccc(OC)cc3)C(=O)N(C)[C@@H](C)C(=O)N1C)CS2
IC50 (West Nile virus; viral replication; Huh7.5; 24 h, clinical isolate): 0.014 µM

CN(C)CCOc1ccc(/C(=C(/CCCl)c2ccccc2)c2ccccc2)cc1
IC50 (Betacoronavirus 1; viral replication; MRC5, OC43): 9.73 µM

CC1(C)CC[C@]2(C(=O)O[C@@H]3O[C@H](CO)[C@@H](O)[C@H](O)[C@H]3O)CC[C@]3(C)C(=CC[C@@H]4[C@@]5(C)CC[C@H](O)C(C)(C)[C@@H]5CC[C@]43C)[C@@H]2C1
IC50 (human Neutrophil; superoxide release, inhibitor): > 30 µM

Cc1c(CCC(=O)O)c(=O)oc2c(C)c(OCc3ccc(-c4ccccc4)cc3)ccc12
MIC (Enterococcus; microbial growth; ATCC51575 VRE): > 25 µg/mL

CCCCCOc1ccc(-c2cc(-c3ccc(C(=O)N[C@H]4C[C@@H](O)[C@@H](O)NC(=O)[C@@H]5[C@@H](O)[C@@H](C)CN5C(=O)[C@H]([C@H](O)CC(N)=O)NC(=O)[C@H]([C@H](O)[C@@H](O)c5ccc(O)c(OS(=O)(=O)O)c5)NC(=O)[C@@H]5C[C@@H](O)CN5C(=O)[C@H]([C@@H](C)O)NC4=O)cc3)no2)cc1
MIC50 (Pichia kudriavzevii; microbial growth): 0.5 µg/mL (≈ 0.394 µM)

CC[C@H](C)C[C@H](C)CCCCCCCCC(=O)N[C@H]1C[C@@H](O)[C@@H](NCCN)NC(=O)[C@@H]2[C@@H](O)CCN2C(=O)[C@H]([C@H](O)CCN)NC(=O)[C@H]([C@H](O)[C@@H](O)c2ccc(O)cc2)NC(=O)[C@@H]2C[C@@H](O)CN2C(=O)[C@H]([C@@H](C)O)NC1=O
MIC (Pichia kudriavzevii; microbial growth, broth dilution; ATCC6258): 0.5 µg/mL (≈ 0.457 µM)
